According to ChEMBL document CHEMBL5625176, “Immunosuppressive effects of new thiophene-based KV1.3 inhibitors” (Eur J Med Chem, 2023):
Converted amounts (≈) assume the structure as drawn. The source made the active and inactive calls. The rule behind the calls is not given here.

Columns and labels:
[1] = Thermodynamic solubility of the compound at pH 7.4 incubated for 24 hrs under shaking condition by HPLC analysis; assay type: physicochemical; details: buffer, read-out: Therm_solubility
In short: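 Supernatant diluted 1:2 or 1:10 in 0.1% TFA/MeCN 1:1 and quantified by reversed-phase UPLC at 290 nm against a 7-point calibration (1–100 μM). Mean of two independent experiments, in μM.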

[2] = biological target: Potassium voltage-gated channel subfamily A member 1 (Homo sapiens, UniProt Q09470); assay: Inhibition of Kv1.1 (unknown origin) expressed in Xenopus laevis Oocyte cells by electrophysiological recording; assay type: cell-based
Sequence of Potassium voltage-gated channel subfamily A member 1 (Q09470 whole entry): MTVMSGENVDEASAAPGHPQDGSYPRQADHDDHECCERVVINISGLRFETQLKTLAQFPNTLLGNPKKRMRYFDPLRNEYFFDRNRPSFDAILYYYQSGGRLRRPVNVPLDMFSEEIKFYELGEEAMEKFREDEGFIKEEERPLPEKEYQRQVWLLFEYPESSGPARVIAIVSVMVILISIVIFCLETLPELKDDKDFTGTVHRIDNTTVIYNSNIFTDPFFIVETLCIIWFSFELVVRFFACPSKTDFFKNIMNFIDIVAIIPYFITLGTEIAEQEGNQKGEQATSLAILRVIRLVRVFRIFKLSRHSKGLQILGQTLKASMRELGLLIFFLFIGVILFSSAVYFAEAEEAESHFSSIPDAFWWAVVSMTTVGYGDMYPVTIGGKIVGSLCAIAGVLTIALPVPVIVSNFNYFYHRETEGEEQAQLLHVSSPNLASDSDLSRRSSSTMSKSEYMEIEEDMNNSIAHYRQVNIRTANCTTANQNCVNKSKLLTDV
In short: (§1)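 Kv1.x cRNA expressed in defolliculated Xenopus oocytes and recorded by two-electrode voltage clamp 1–4 days after injection, at 18–22 °C in ND96 pH 7.5. 1 s pulses, analysed at 0 mV. Compounds applied at rising concentrations with ≤0.5% DMSO, and current inhibition relative to control fitted with the Hill equation.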

[3] = biological target: T1, Potassium voltage-gated channel subfamily A member 3 (Homo sapiens, UniProt P22001); assay: Inhibition of Kv1.3 (unknown origin) expressed in PBMC derived PHA-activated T-lymphocyte cells incubated for 5 days by manual patch clamp method; assay type: cell-based
T1 sequence (P22001 whole entry): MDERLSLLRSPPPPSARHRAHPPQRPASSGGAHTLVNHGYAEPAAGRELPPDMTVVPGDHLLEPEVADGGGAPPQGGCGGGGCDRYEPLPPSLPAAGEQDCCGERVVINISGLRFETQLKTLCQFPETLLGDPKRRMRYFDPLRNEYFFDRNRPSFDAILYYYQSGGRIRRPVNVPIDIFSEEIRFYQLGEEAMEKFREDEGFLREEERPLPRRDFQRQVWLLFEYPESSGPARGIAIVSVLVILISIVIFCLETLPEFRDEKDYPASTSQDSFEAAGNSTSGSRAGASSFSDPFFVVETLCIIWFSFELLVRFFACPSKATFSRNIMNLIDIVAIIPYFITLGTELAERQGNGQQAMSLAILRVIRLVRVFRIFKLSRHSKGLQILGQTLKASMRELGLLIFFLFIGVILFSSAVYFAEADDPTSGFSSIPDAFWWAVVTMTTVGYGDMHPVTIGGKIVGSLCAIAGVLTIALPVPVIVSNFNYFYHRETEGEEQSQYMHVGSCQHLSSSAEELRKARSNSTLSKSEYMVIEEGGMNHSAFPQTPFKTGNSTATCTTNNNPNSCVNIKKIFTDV
In short: (§2)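 Whole-cell recording on PBMC stimulated 5 days with PHA-L (240 ng/mL); about 90% of cells CD3⁺. Large cells chosen; cells with currents ≤500–600 pA discarded. Bath in mM: 130 NaCl, 5 KCl, 2 CaCl₂, 2 MgCl₂, 10 HEPES, 5 glucose, pH 7.4; pipette KF-based with 11 EGTA, pH 7.2. Leak-subtracted two-step outward K⁺ current. Single concentration 5 μM, or 0.05 nM–50 μM for curves; peak normalized to control.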

[4] = biological target: Potassium voltage-gated channel subfamily A member 4 (Homo sapiens) (UniProt P22459); assay: Inhibition of Kv1.4 (unknown origin) expressed in Xenopus laevis Oocyte cells by electrophysiological recordings relative to control; assay type: cell-based; details: concentration not given here; in short: as §1
Sequence of Potassium voltage-gated channel subfamily A member 4 (Homo sapiens) (P22459 whole entry): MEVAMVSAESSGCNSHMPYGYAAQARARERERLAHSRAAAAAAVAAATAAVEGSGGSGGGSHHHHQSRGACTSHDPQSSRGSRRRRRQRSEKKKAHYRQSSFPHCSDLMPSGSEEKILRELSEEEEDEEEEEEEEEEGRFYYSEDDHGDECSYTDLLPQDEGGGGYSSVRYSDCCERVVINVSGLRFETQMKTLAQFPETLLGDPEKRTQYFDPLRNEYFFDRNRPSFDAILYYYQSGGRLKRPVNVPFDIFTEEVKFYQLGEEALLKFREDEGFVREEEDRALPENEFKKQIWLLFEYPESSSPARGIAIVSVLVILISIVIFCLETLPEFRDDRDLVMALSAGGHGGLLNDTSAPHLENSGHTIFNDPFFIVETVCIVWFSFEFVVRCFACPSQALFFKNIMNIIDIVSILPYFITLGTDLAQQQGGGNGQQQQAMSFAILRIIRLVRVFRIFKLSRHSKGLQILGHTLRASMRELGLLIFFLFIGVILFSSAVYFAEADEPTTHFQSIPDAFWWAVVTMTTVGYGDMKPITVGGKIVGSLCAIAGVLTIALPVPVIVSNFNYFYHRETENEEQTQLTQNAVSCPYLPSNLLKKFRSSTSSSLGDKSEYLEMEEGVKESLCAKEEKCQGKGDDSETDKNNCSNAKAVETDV

T-cell line [5] = assay: Cytotoxicity against human PBMC derived PHA-activated T-lymphocytes assessed as effect on cell viability by trypan blue staining based analysis; assay type: toxicity; details: 30 µM
In short: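 PBMC purified by Ficoll gradient with red-cell lysis, seeded at 1.5 × 10⁶ cells/mL in RPMI with 10% heat-inactivated serum and 2 mM L-glutamine. Activated with PHA-L 240 ng/mL alongside compounds at 30 μM. Viability of treated versus untreated cells judged by trypan blue staining.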

[6] = biological target: T1, Potassium voltage-gated channel subfamily A member 3; assay: Inhibition of Kv1.3 in human PBMC derived PHA-activated T-lymphocytes assessed as reduction in intracellular calcium level at 5 uM incubated for 2 hrs by Fluo-4 Ca2+ based flow cytometric analysis relative to control; assay type: cell-based; details: T-lymphocyte
In short: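 PBMC activated 5 days with PHA, then given compounds at 5 μM for 2 h. Scraped and loaded with Fluo-4 (2 μM) plus anti-CD3-APC at 37 °C for 1 h, washed, and held 30 min at 37 °C with compound (5 μM) before flow cytometry. Fluo-4 MFI of the CD3⁺ gate, 3 replicates, normalized to untreated control; n = 4.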

[7] = biological target: T1, Potassium voltage-gated channel subfamily A member 3; assay: Inhibition of human Kv1.3 expressed in Xenopus laevis Oocyte cells at 10 uM by manual patch clamp method relative to control; assay type: cell-based
In short: (§3)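 Human Kv1.3 cRNA injected into defolliculated Xenopus oocytes. Two-electrode voltage clamp 1–4 days later at 18–22 °C in ND96 (pH 7.5). Currents evoked by 1 s depolarizations, with inhibition read at the 0 mV step. Compounds from DMSO stock at ≤0.5% DMSO, either single 10 μM or rising concentrations fitted with the Hill equation for IC50.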

[8] = Stability of compound in PBS at pH 7.4 measured for >=120 hrs by HPLC analysis; assay type: physicochemical; details: buffer, pH 7.4, 120 h
In short: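 Aqueous stability: 10 mM DMSO stock diluted to a final 50 μM in PBS pH 7.4 with 20% MeCN and 0.5% DMSO, filtered, held at 37 °C. UPLC (BEH C18, 280 nm) injections every 4 h for the first 24 h, then every 8 h. Analyte AUC plotted against time; triplicates.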

T-cell line [9] = assay: Cytotoxicity against human PBMC derived PHA-activated T-lymphocytes assessed as effect on total cell number at 30 uM incubated for 5 days by bright-field microscopic analysis; assay type: toxicity, cell-based; details: 120 h, time 5 day
In short: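 Ficoll-purified PBMC at 1.5 × 10⁶ cells/mL in RPMI/10% heat-inactivated serum/2 mM L-glutamine, stimulated with PHA-L 240 ng/mL and exposed to compounds (30 μM) for 5 days. Cells then counted to give total cell number.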

T-cell [10] = assay: Induction of cell cycle arrest at G0/G1 phase in human PBMC derived PHA-activated T-lymphocytes assessed as reduction S phase cells at 30 uM measured after 5 days by flow cytometric analysis; assay type: functional, cell-based; details: time 5.0 day
In short: (§4)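 PHA-activated PBMC exposed to compounds (30 μM) for 5 days in RPMI/10% heat-inactivated calf serum/2 mM L-glutamine, scraped off and incubated 1 h at 4 °C in the dark. Cell cycle read by flow cytometry and scored as G0/G1 versus cycling (S+G2/M) percentage. Mean ± SD of 3 experiments; unpaired t-test against untreated cells.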

[11] = biological target: T1, Potassium voltage-gated channel subfamily A member 3; assay: Inhibition of Kv1.3 (unknown origin) expressed in human PBMC derived PHA-activated T-lymphocyte cells assessed as reduction in total outward potassium current at 5 uM by patch clamp electrophysiology method; assay type: cell-based; in short: as §2
T-cell [12] = assay: Induction of cell cycle arrest at G0/G1 phase in human PBMC derived PHA-activated T-lymphocytes assessed as reduction G2/M phase cells at 30 uM measured after 5 days by flow cytometric analysis; assay type: functional, cell-based; details: time 5.0 day; in short: as §4
hERG (KCNH2) = hERG (KCNH2) (Homo sapiens, UniProt Q12809); assay: Inhibition of hERG overexpressed in HEK293 cells at 5 uM relative to control; assay type: toxicity, cell-based; details: HEK293 cells overexpressing hERG
Sequence of hERG (KCNH2) (Q12809 whole entry): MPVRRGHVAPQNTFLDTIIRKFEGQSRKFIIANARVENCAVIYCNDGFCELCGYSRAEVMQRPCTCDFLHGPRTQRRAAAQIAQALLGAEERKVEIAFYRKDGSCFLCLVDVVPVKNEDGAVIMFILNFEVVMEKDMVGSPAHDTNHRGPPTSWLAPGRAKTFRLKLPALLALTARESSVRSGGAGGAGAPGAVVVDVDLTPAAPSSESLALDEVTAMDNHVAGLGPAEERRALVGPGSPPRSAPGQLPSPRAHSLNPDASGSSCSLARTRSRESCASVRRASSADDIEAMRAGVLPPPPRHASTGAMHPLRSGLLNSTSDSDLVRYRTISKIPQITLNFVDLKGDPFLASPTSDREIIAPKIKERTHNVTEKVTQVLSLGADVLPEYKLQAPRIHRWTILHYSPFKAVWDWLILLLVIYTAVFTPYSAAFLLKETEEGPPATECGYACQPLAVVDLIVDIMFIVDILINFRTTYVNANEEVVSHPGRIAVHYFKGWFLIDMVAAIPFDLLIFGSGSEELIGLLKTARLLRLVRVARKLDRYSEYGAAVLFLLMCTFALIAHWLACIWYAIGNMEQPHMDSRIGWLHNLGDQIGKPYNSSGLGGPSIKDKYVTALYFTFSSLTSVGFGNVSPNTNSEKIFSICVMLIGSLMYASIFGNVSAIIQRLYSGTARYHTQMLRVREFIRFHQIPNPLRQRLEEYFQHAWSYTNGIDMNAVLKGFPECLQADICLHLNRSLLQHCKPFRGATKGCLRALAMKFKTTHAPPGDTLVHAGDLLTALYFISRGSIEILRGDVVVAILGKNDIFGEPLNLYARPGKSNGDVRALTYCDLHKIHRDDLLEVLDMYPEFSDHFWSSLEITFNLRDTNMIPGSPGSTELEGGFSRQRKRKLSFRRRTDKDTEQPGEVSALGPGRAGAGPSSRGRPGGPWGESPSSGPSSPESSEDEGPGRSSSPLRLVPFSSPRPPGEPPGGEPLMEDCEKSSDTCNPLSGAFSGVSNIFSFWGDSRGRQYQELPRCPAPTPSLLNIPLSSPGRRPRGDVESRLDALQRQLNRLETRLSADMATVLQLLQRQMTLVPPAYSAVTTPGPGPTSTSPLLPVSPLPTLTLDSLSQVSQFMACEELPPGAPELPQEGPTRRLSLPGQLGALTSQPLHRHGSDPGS

[13] = biological target: T1, Potassium voltage-gated channel subfamily A member 3; assay: Selectivity ratio of IC50 for inhibition of human Kv1.3 expressed in mouse LTK- cells to IC50 for inhibition of human Kv1.3 expressed in Xenopus laevis Oocyte cells; assay type: cell-based
[14] = biological target: Potassium voltage-gated channel subfamily A member 5 (Homo sapiens) (UniProt P22460); assay: Inhibition of Kv1.5 (unknown origin) expressed in Xenopus laevis Oocyte cells by electrophysiological recordings relative to control; assay type: cell-based; details: concentration not given here; in short: as §1
Sequence of Potassium voltage-gated channel subfamily A member 5 (Homo sapiens) (P22460 whole entry): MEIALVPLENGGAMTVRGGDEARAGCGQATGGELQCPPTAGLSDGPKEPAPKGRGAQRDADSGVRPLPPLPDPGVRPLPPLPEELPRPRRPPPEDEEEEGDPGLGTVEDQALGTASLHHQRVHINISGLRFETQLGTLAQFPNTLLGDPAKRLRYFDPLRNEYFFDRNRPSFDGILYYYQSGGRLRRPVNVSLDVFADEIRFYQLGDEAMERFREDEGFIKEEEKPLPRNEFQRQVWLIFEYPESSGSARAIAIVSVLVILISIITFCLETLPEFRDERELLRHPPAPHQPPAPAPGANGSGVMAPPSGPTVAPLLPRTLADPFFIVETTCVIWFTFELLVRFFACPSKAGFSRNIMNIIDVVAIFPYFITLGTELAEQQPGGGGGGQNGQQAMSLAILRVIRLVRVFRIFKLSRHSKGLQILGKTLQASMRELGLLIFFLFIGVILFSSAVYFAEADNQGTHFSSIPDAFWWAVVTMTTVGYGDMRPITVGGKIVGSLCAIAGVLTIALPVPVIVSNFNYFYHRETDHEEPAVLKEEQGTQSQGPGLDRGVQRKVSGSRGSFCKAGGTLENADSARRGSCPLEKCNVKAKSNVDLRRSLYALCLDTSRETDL

[15] = biological target: T1, Potassium voltage-gated channel subfamily A member 3; assay: Inhibition of human Kv1.3 expressed in Xenopus laevis Oocyte cells by Electrophysiology recording; assay type: cell-based; in short: as §3
T-cell [16] = assay: Inhibition of human PBMC derived PHA-activated T-lymphocytes activation assessed as inhibition of colony formation by measuring reduction in colony forming units at 30 uM incubated for 5 days by bright-field microscopic analysis; assay type: functional, cell-based; details: time 5.0 day
In short: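 PBMC at 1.5 × 10⁶ cells/mL treated with compounds (30 μM) together with PHA-L (240 ng/mL) for 5 days in RPMI with 10% heat-inactivated bovine calf serum and 2 mM L-glutamine. After medium removal, wells imaged by bright-field microscopy at 2× and colonies (CFU) counted. Mean ± SD of 3 experiments.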

[17] = biological target: Potassium voltage-gated channel subfamily A member 2 (Homo sapiens, UniProt P16389); assay: Inhibition of Kv1.2 (unknown origin) expressed in Xenopus laevis Oocyte cells by electrophysiological recording; assay type: cell-based; in short: as §1
Sequence of Potassium voltage-gated channel subfamily A member 2 (P16389 whole entry): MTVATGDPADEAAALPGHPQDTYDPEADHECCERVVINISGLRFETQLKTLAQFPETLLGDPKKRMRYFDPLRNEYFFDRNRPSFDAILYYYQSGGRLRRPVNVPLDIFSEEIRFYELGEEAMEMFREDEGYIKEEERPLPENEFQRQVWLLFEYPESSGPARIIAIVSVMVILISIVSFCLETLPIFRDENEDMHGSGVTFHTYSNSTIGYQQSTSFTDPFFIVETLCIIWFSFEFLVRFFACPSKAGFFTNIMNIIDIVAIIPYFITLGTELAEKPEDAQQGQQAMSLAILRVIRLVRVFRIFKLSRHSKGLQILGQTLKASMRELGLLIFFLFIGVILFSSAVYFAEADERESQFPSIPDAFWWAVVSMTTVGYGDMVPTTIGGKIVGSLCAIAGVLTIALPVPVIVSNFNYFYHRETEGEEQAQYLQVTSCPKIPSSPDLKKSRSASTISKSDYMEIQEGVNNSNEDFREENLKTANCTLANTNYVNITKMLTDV

[18] = biological target: Potassium voltage-gated channel subfamily A member 6 (Homo sapiens) (UniProt P17658); assay: Inhibition of Kv1.6 (unknown origin) expressed in Xenopus laevis Oocyte cells by electrophysiological recordings relative to control; assay type: cell-based; details: concentration not given here; in short: as §1
Sequence of Potassium voltage-gated channel subfamily A member 6 (Homo sapiens) (P17658 whole entry): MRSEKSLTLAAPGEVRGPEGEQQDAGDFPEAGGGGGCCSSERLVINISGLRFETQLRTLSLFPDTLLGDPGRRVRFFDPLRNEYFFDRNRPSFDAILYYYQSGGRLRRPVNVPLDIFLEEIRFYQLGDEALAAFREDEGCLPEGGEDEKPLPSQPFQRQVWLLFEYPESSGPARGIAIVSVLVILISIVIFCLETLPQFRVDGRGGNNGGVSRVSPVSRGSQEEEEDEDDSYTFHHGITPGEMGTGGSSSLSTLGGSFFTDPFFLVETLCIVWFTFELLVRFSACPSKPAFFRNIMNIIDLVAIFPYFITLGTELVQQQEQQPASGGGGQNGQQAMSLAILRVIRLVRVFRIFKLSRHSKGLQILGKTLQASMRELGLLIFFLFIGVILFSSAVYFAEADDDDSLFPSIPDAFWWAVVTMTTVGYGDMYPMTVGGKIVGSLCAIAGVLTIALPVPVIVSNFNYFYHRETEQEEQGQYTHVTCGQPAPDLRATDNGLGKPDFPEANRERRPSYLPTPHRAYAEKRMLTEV

[19] = biological target: T1, Potassium voltage-gated channel subfamily A member 3; assay: Inhibition of human Kv1.3 expressed in mouse LTK- cells by manual patch clamp electrophysiological recording; assay type: cell-based
In short: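 Mouse Ltk⁻ fibroblasts in DMEM/10% horse serum transiently transfected with hKv1.3 plasmid plus eGFP marker, and recorded 24 h later. Whole-cell patch clamp at 20–23 °C. Compounds diluted from DMSO stocks with final DMSO ≤0.1%, with 0.1% DMSO as vehicle control. Normalized current plotted against concentration and fitted with the Hill equation for IC50; mean ± SEM, n = cells.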

CCCNC(=O)O[C@H]1CC[C@@](CNC(=O)c2ccccc2OC)(c2ccsc2)CC1
solubility thermodynamic at 24 h [1]: 22 µM (≈ 9.47 µg/mL) | IC50 [2]: 124 nM | IC50 [3]: 26.1 nM | inhibition [4]: 6.4% | Activity (T-cell line [5]): Non-Toxic | inhibition [6]: 27% | inhibition [7]: 90.7% | Stability [8]: Stable | Activity (T-cell line [9]): Non-Toxic | Activity (T-cell [10]): Active | inhibition [11]: Active | Activity (T-cell [12]): Active | inhibition at 5 µM (hERG (KCNH2)): 21% | Ratio IC50 [13]: < 2 | inhibition [14]: 11.4% | IC50 [15]: 136 nM | inhibition (T-cell [16]): Active | IC50 [17]: 308 nM | inhibition [18]: -1.1% | IC50 [19]: 230 nM
